Measured values taken from ChEMBL document CHEMBL1154674, “Synthesis and evaluation of three 18F-labeled aminophenylbenzothiazoles as amyloid imaging agents” (J Med Chem, 2009).
Values belong to the compound of their own block, whether it stands above or below them.

Experiments:
Assay type in all cases: ADME, organism-based, Macaca mulatta
[1] = Drug level in normal rhesus monkey pons assessed as standard uptake value at 81.2 MBq, iv after 3.5 mins by microPET; conditions: in vivo
[2] = Drug level in normal rhesus monkey pons assessed as standard uptake value at 81.2 MBq, iv after 8 mins by microPET; conditions: in vivo
[3] = Drug level in normal rhesus monkey pons assessed as standard uptake value at 81.2 MBq, iv after 145 mins by microPET; conditions: in vivo
[4] = Drug level in normal rhesus monkey pons assessed as standard uptake value at 81.2 MBq, iv after 155 mins by microPET; conditions: in vivo
[5] = Drug level in normal rhesus monkey parietal cortex assessed as standard uptake value at 81.2 MBq, iv after 32.5 mins by microPET; conditions: in vivo
[6] = Drug level in normal rhesus monkey white matter assessed as standard uptake value at 81.2 MBq, iv after 2.5 mins by microPET; conditions: in vivo
[7] = Drug level in normal rhesus monkey thalamus assessed as standard uptake value at 81.2 MBq, iv after 42.5 mins by microPET; conditions: in vivo
[8] = Drug level in normal rhesus monkey frontal cortex assessed as standard uptake value at 81.2 MBq, iv after 95 mins by microPET; conditions: in vivo
[9] = Drug level in normal rhesus monkey frontal cortex assessed as standard uptake value at 81.2 MBq, iv after 0.5 mins by microPET; conditions: in vivo
Procedure, shortened: (§1)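 Single normal rhesus monkey; each tracer given iv via the vena saphena, with 1 day between tracer injections. Dynamic μPET ran 180 min (5×60 s, 5×120 s, 9×300 s, 12×600 s). Images were reconstructed by filtered back projection with a RAMP filter. Regional time-activity curves were expressed as SUV.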

[10] = Drug level in normal rhesus monkey frontal cortex assessed as standard uptake value at 81.2 MBq, iv after 3.5 mins by microPET; conditions: in vivo
[11] = Drug level in normal rhesus monkey frontal cortex assessed as standard uptake value at 81.2 MBq, iv after 22.5 mins by microPET; conditions: in vivo, 0.375 h
[12] = Drug level in normal rhesus monkey cerebellum assessed as standard uptake value at 81.2 MBq, iv after 14 mins by microPET; conditions: in vivo
Procedure, shortened: (§2)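 One normal rhesus monkey, each tracer given iv via the vena saphena (81.2, 96.3 or 109.4 MBq), with 1 day between tracer injections. Dynamic brain μPET over 180 min used frames of 5 × 60 s, 5 × 120 s, 9 × 300 s and 12 × 600 s. Images were reconstructed by filtered back projection with a RAMP filter. Regional time-activity curves were expressed as SUV.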

[13] = Drug level in normal rhesus monkey thalamus assessed as standard uptake value at 96.3 MBq, iv after 27.5 mins by microPET; conditions: in vivo
[14] = Drug level in normal rhesus monkey thalamus assessed as standard uptake value at 96.3 MBq, iv after 3.5 mins by microPET; conditions: in vivo
[15] = Drug level in normal rhesus monkey thalamus assessed as standard uptake value at 96.3 MBq, iv after 17.5 mins by microPET; conditions: in vivo
[16] = Drug level in normal rhesus monkey thalamus assessed as standard uptake value at 96.3 MBq, iv after 37.5 mins by microPET; conditions: in vivo, 0.625 h
[17] = Drug level in normal rhesus monkey thalamus assessed as standard uptake value at 96.3 MBq, iv after 42.5 mins by microPET; conditions: in vivo
[18] = Drug level in normal rhesus monkey thalamus assessed as standard uptake value at 96.3 MBq, iv after 65 mins by microPET; conditions: in vivo
[19] = Drug level in normal rhesus monkey thalamus assessed as standard uptake value at 96.3 MBq, iv after 135 mins by microPET; conditions: in vivo, 2.25 h
[20] = Drug level in normal rhesus monkey pons assessed as standard uptake value at 96.3 MBq, iv after 8 mins by microPET; conditions: in vivo
[21] = Drug level in normal rhesus monkey cerebellum assessed as standard uptake value at 96.3 MBq, iv after 1.5 mins by microPET; conditions: in vivo, 0.025 h; procedure, shortened: as §2
[22] = Drug level in normal rhesus monkey pons assessed as standard uptake value at 96.3 MBq, iv after 155 mins by microPET; conditions: in vivo
[23] = Drug level in normal rhesus monkey frontal cortex assessed as standard uptake value at 96.3 MBq, iv after 17.5 mins by microPET; conditions: in vivo
[24] = Drug level in normal rhesus monkey frontal cortex assessed as standard uptake value at 96.3 MBq, iv after 57.5 mins by microPET; conditions: in vivo
[25] = Drug level in normal rhesus monkey white matter assessed as standard uptake value at 96.3 MBq, iv after 3.5 mins by microPET; conditions: in vivo
[26] = Drug level in normal rhesus monkey cerebellum assessed as standard uptake value at 109.4 MBq, iv after 47.5 mins by microPET; conditions: in vivo
Procedure, shortened: (§3)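 One normal rhesus monkey received each tracer via the vena saphena, with 1 day between injections. Dynamic μPET ran 180 min for 18F tracers (5×60 s, 5×120 s, 9×300 s, 12×600 s) and 90 min for the 11C tracer (5×60 s, 5×120 s, 9×300 s, 3×600 s). Filtered back-projection reconstruction (RAMP filter) was used. Time-activity curves were drawn to give regional SUV.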

[27] = Drug level in normal rhesus monkey frontal cortex assessed as standard uptake value at 109.4 MBq, iv after 0.125 mins by microPET; conditions: in vivo, 7 s
[28] = Drug level in normal rhesus monkey frontal cortex assessed as standard uptake value at 109.4 MBq, iv after 22.5 mins by microPET; conditions: in vivo, 0.375 h; procedure, shortened: as §1
[29] = Drug level in normal rhesus monkey white matter assessed as standard uptake value at 109.4 MBq, iv after 111 mins by microPET; conditions: in vivo
[30] = Drug level in normal rhesus monkey white matter assessed as standard uptake value at 109.4 MBq, iv after 27.5 mins by microPET; conditions: in vivo
[31] = Drug level in normal rhesus monkey cerebellum assessed as standard uptake value at 152.9 MBq, iv after 42.5 mins by microPET; conditions: in vivo; procedure, shortened: as §3
[32] = Drug level in normal rhesus monkey cerebellum assessed as standard uptake value at 152.9 MBq, iv after 57.5 mins by microPET; conditions: in vivo; procedure, shortened: as §3
[33] = Drug level in normal rhesus monkey frontal cortex assessed as standard uptake value at 152.9 MBq, iv after 6 mins by microPET; conditions: in vivo, 0.1 h
Procedure, shortened: (§4)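 Single normal rhesus monkey; tracer given iv via the vena saphena, 1 day apart from the other tracer injections. Dynamic μPET ran 90 min (5×60 s, 5×120 s, 9×300 s, 3×600 s). Images were reconstructed by filtered back projection with a RAMP filter. Regional time-activity curves were expressed as SUV.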

[34] = Drug level in normal rhesus monkey frontal cortex assessed as standard uptake value at 152.9 MBq, iv after 37.5 mins by microPET; conditions: in vivo, 0.625 h; procedure, shortened: as §4
[35] = Drug level in normal rhesus monkey pons assessed as standard uptake value at 152.9 MBq, iv after 75 mins by microPET; conditions: in vivo, 1.25 h
[36] = Drug level in normal rhesus monkey parietal cortex assessed as standard uptake value at 152.9 MBq, iv after 52.5 mins by microPET; conditions: in vivo, 0.875 h

SUV [1]: 4.503
SUV [2]: 5.089
SUV [3]: 5.067
SUV [4]: 5.431
SUV [5]: 4.094
SUV [6]: 2.607
SUV [7]: 5.578
SUV [8]: 4.745
SUV [9]: 0.756
SUV [10]: 5.355
SUV [11]: 5.717
SUV [12]: 2.614
Compound: CNc1ccc2nc(-c3ccc([18F])cc3)sc2c1

SUV [13]: 2.31
SUV [14]: 2
SUV [15]: 2.3
SUV [16]: 2.33
SUV [17]: 2.46
SUV [18]: 2.21
SUV [19]: 1.97
SUV [20]: 1.44
SUV [21]: 1.17
SUV [22]: 1.87
SUV [23]: 2.22
SUV [24]: 2.01
SUV [25]: 1.15
Compound: CN(C)c1ccc2nc(-c3ccc([18F])cc3)sc2c1

SUV [26]: 3.54
SUV [27]: -0.06
SUV [28]: 5.16
SUV [29]: 3.82
SUV [30]: 3.2
Compound: Nc1ccc2nc(-c3ccc([18F])cc3)sc2c1

SUV [31]: 0.936
SUV [32]: 0.764
SUV [33]: 2.184
SUV [34]: 0.912
SUV [35]: 0.834
SUV [36]: 0.799
Compound: [11CH3]Nc1ccc(-c2nc3ccc(O)cc3s2)cc1 [PITTSBURGH COMPOUND B]
